The values below come from ChEMBL document CHEMBL1123309, “Esters and lactones of phenolic amino carboxylic acids: prodrugs for iron chelation” (J Med Chem, 1986).

Series [1] relates to Mus musculus. As to the kind of experiment: BDF1 male mice were administered with 100 mg/kg orally and percent change in iron levels was determined in spleen. Format: functional. The settings on record: dose 400 mg/kg; route oral; in the assay text read “400 mg/kg” for “100 mg/kg”. Summed up:
(§1)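 Male BDF1 mice made iron-overloaded by transfusion of washed, heat-treated (50 °C, 30 min) canine red cells. Dosing began 2 days after the last transfusion, once daily for 7 days, in distilled water or 2% Polysorbate 80 suspension. Daily group urine was collected. Pooled feces were digested in 1 N HCl (90 °C, 30 min). Liver and spleen were homogenized in saline. Iron was measured by atomic absorption and expressed as % change vs transfused controls.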

Series [2] relates to Mus musculus. As to the kind of experiment: BDF1 male mice were administered with 200 mg/kg orally and percent change in iron levels was determined in Urine. Format: functional. The settings on record: route oral. A digest of the protocol: as §1
For series [3], the system named is Mus musculus. In words: BDF1 male mice were administered with the compound and number of survivors was determined out of 10 tested at a dose 200 mg/kg peroral. Type of series: functional. To be noted: route oral. A digest of the protocol: (§2)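 Male BDF1 mice were iron-loaded by transfusion of canine red cells. The cells were heparinised, washed twice in isotonic saline and heated at 50 °C for 30 min. Dosing started two days after the last transfusion, once daily for 7 consecutive days. Compounds were given in distilled water or as a fine aqueous suspension with Polysorbate 80 (2% final). Toxic signs were recorded daily and survivors counted per group.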

Series [4] has as its system Mus musculus. As to the kind of experiment: BDF1 male mice were administered with 25 mg/kg orally and percent change in iron levels was determined in spleen. To be noted: dose 200 mg/kg; route intraperitoneal; in the assay text read “200 mg/kg intraperitoneally” for “25 mg/kg orally”. Format: functional.
Series [5] deals with Mus musculus. As to the kind of experiment: BDF1 male mice were administered with 200 mg/kg orally and percent change in iron levels was determined in Feces. Format: functional. To be noted: route oral. Summed up: as §1
The test system of series [6] is Mus musculus. As to the kind of experiment: BDF1 male mice were administered with 200 mg/kg orally and percent change in iron levels was determined in spleen. Type of series: functional. The settings on record: route oral. Summed up: as §1
For series [7], the system named is Mus musculus. As to the kind of experiment: BDF1 male mice were administered with 200 mg/kg orally and percent change in iron levels was determined in Liver. The settings on record: route oral. Format: functional. Summed up:
as §1

The subject of series [8] is Mus musculus. As to the kind of experiment: BDF1 male mice were administered with 50 mg/kg orally and percent change in iron levels was determined in spleen. Type of series: functional. The settings on record: dose 375 mg/kg; route intraperitoneal; in the assay text read “375 mg/kg intraperitoneally” for “50 mg/kg orally”.
Series [9] has as its system Mus musculus. In words: BDF1 male mice were administered with the compound and number of survivors was determined out of 10 tested at a dose 375 mg/kg intraperitoneal.
Series [10] relates to Mus musculus. As to the kind of experiment: BDF1 male mice were administered with the compound and number of survivors was determined out of 10 tested at a dose 400 mg/kg peroral. Format: functional. To be noted: route oral. Summed up: as §2
Series [11] relates to Mus musculus. As to the kind of experiment: BDF1 male mice were administered with 250 mg/kg orally and percent change in iron levels was determined in Feces. Format: functional. The settings on record: route oral. A digest of the protocol:
(§3)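 Hypertransfused male BDF1 mice (canine red cells, washed and heated at 50 °C for 30 min) were dosed orally for 7 days with compound in distilled water or a fine suspension with Polysorbate 80 (2% final). Daily group urine and pooled feces (1 N HCl digest, 90 °C, 30 min, triplicate) were collected, and liver and spleen were homogenized. Iron was measured by atomic absorption and reported as % change vs transfused control.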

The test system of series [12] is Mus musculus. As to the kind of experiment: BDF1 male mice were administered with 250 mg/kg orally and percent change in iron levels was determined in Spleen. Format: functional. To be noted: route oral. Summed up: as §3
In series [13] the test system is Mus musculus. As to the kind of experiment: BDF1 male mice were administered with the compound and number of survivors was determined at a dose 250 mg/kg peroral out of 10 tested. Format: functional. The settings on record: route oral. Summed up: as §2
The subject of series [14] is Mus musculus. As to the kind of experiment: BDF1 male mice were administered with 250 mg/kg orally and percent change in iron levels was determined in Urine. Type of series: functional. The settings on record: route oral. Summed up: as §3
The test system of series [15] is Mus musculus. As to the kind of experiment: BDF1 male mice were administered with 250 mg/kg orally and percent change in iron levels was determined in Liver. The settings on record: route oral. Type of series: functional. Summed up:
as §3

The nature of series [16]: Compound was evaluated for lethal dose after intraperitoneal administration using iron overload rat model. Format: toxicity, organism-based. The settings on record: in vivo, ip.
Series [17] relates to Rattus norvegicus. As to the kind of experiment: Percent change in iron levels was determined in feces using iron overload rat model where the route of administration is Intraperitoneal. Type of series: functional.
The test system of series [18] is Rattus norvegicus. As to the kind of experiment: Percent change in iron levels was determined in urine using iron overload rat model where the route of administration is Peroral. Format: functional.
In series [19] the test system is Rattus norvegicus. As to the kind of experiment: Percent change in iron levels was determined in urine using iron overload rat model where the route of administration is Intraperitoneal. Format: functional.
Series [20] deals with Mus musculus. In words: BDF1 male mice were administered with 300 mg/kg intraperitoneally and number of survivors was determined out of 10 tested. Format: functional. To be noted: route intraperitoneal. A digest of the protocol: as §2

Structures are written as SMILES. Several values for one entry are separate records, joined by “and”; a condition that tells them apart may be missing. Equal values may be shown once.

As to `COC(=O)CN(CCN(CC(=O)OC)Cc1ccccc1OC(C)=O)Cc1ccccc1OC(C)=O` [DIMETHYL ESTER], the Iron change in [1] is -46%; in series [2], 138%; in [4] it was -22%; in series [5], -41%; in series [6], -13%; in series [7] it was -40%. The Iron change in [8] is reported as -5%. Besides, the No. of survivors in series [3] is reported as 10; in series [9], 10; in series [10], 6.
For `O=C(CN(CCN(CC(=O)OCc1ccccc1)Cc1ccccc1O)Cc1ccccc1O)OCc1ccccc1`, the Iron change in series [11] is -10%; in [12] it was -21%; in series [14], 62%; in [15] it was -10%. The compound also returned a No. of survivors in [13] of 10.
As to `O=C(O)C(NCCNC(C(=O)O)c1ccccc1O)c1ccccc1O` (stereo not given), in series [16], the LD50 turned out to be 175 mg/kg. Besides, the Iron change in series [17] was 111%; in [18], 19% and 31%; in [19] it was 484%.
In series [20], `COC(=O)CN(Cc1ccccc1O)CC1CN(Cc2ccccc2O)CC(=O)O1` (stereo not given) came in with a No. of survivors of 10.

A word on the LD50: it is the dose expected to kill half of the subjects tested.
